The text below walks through data of article PMC11892073 (Journal of Enzyme Inhibition and Medicinal Chemistry, 2025).

The term IC50 denotes the concentration at which inhibition is half-maximal.

The experiment deals with DU-145 prostate cancer cells. Put plainly: In vitro antiproliferation assay. In kind it is cell-based. The following applies: Homo sapiens, DU-145, 72 h, read-out: DU-145 (IC50, nM). The method, boiled down: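 DU-145 cells (ATCC) grown in medium with 10% (v/v) FBS, 50 units/ml penicillin and 50 µg/ml streptomycin at 37 °C, 5% CO2. Seeded at 5 × 10^4 cells/well, left overnight, then exposed to varying test compound concentrations for 72 h at 37 °C. A 5 mg/mL MTT solution was added for 4 h. Supernatant was removed by centrifugation and crystals dissolved in DMSO. A570 was read. IC50 came from nonlinear regression; mean ± SD, n = 3.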

For the compound `CC[C@@H]1C(=O)N(C)c2cnc(Nc3ccc(C(=O)N[C@H]4CC[C@H](N5CCN(CC6CC6)CC5)CC4)cc3OC)nc2N1C(C)C` [BI-6727, volasertib], the IC50 is 4.03 ± 0.15 nM.
